Source: PubChem BioAssay
An excerpt weighted towards active compounds, which were near 2.3% of everything screened.
TRPC6 act – mouse TRPC6 channel activators, primary screen, cell-based, HEK293, membrane potential dye; Short transient receptor potential channel 6 (Mus musculus), Q61143; actives 0.13% (n = 310,000); B-score at 10 µM; HEK293-TRPC6 membrane potential dye fluorescence; stronger effect = higher value; AID 2550, 2010;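 active = B-score of the integrated fluorescence ratio above library mean plus 3 SD, and starting fluorescence ratio within library mean plus 5 SD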;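 also: higher score means more depolarization so channel activation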
TRPC4 inh – inhibitors of mouse TRPC4 channel, primary screen, Fluo4 calcium, HEK293 TRPC4beta/mu-opioid cells; Short transient receptor potential channel 4 (Mus musculus), Q9QUQ5; DAMGO-evoked Fluo4 calcium flux; stronger effect = lower value; B-score at 10 µM; actives 0.39% (n = 300,000); AID 2247, 2010;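 active = B-score over 3 SD under the library average, no early fluorescence shift, positive overall ratio signal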
Target sequence (Q9QUQ5 whole entry, looked up): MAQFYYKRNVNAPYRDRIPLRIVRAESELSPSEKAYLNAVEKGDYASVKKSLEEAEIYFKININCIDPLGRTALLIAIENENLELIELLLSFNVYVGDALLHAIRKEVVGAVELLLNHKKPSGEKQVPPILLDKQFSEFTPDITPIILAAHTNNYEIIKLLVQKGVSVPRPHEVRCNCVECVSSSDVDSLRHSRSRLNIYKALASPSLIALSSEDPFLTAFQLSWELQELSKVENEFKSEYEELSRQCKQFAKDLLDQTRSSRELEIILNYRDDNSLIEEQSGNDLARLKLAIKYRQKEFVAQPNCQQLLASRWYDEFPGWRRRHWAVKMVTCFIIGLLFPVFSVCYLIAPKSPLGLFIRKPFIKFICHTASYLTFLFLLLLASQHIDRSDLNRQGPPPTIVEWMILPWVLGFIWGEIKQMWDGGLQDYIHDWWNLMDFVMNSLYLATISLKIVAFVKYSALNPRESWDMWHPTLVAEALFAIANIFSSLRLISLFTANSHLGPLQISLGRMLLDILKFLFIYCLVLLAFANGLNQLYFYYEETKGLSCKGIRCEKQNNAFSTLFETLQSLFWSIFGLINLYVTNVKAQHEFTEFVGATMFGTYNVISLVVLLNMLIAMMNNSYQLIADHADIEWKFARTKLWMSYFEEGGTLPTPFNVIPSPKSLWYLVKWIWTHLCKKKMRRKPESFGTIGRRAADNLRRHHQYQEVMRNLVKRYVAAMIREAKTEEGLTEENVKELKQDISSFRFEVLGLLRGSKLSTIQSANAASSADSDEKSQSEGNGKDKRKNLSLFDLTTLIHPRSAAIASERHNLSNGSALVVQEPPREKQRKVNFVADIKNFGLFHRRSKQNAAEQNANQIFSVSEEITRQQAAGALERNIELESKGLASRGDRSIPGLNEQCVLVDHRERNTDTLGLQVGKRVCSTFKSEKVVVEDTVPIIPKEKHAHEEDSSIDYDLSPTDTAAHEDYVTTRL
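Assay system: Stable TRPC4beta/mu-opioid receptor HEK293 cells | Reagent: DAMGO in two steps, submaximal then maximal | Compound dosing: Single concentration per test compound | Signal: Fluo4 Ca2+ flux fluorescence | Evaluation: Per-well B score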
TRPC4 PAM – positive allosteric modulators of TRPC4, primary screen, cell-based, mouse TRPC4beta, HEK293 mu-opioid, Fluo-4 calcium; DAMGO EC20, Fluo-4 Ca2+ flux; stronger effect = higher value; B-score at 10 µM; actives 0.42% (n = 310,000); AID 2227, 2009;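 active = B-score of calcium response area above 5 SD of library B-scores, with initial fluorescence ratio within 5 SD of library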
TRPC4 act – activators of mouse TRPC4 channel, primary screen, Fluo4 calcium, HEK293 TRPC4beta/mu-opioid cells; actives 0.49% (n = 310,000); B-score at 10 µM; Short transient receptor potential channel 4 (Mus musculus), Q9QUQ5; AID 2237, 2010; Fluo4 calcium fluorescence; stronger effect = higher value;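 active = B-score above 5 SD of library B-scores, and initial fluorescence ratio not above library mean plus 5 SD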;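 also: positive B-score marks a calcium rise read as TRPC4 activation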
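Material: HEK293 stable line with TRPC4beta plus mu-opioid receptor; technique: Fluo4 calcium-sensitive dye fluorescence, kinetic, 1 Hz baseline; timing: Fluo4 dye loading 45 min at room temperature, 110 s recording; controls: assay buffer as low control, maximal DAMGO as high control; read-out: integrated baseline-normalised fluorescence ratio, converted to per-well B score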
TRPC6 inhibitor – mouse TRPC6 channel inhibitors, primary screen, cell-based, HEK293, membrane potential dye; ACh-evoked depolarization; stronger effect = lower value; B-score at 10 µM; actives 1.1% (n = 310,000); AID 2553, 2010;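 active = B-score under library mean minus 3 SD, initial fluorescence not abnormally high, positive integrated signal ratio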;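 also: B-score derived from integrated fluorescence ratio over the kinetic read; more negative B-score means stronger inhibition of depolarization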
TRPC4 spec 2 – second check of whether TRPC6 inhibitors also affect mouse TRPC4; shares compounds with TRPC6 inhibitor; HEK293 TRPC4/MOR, membrane potential dye fluorescence; channel activated by saturating DAMGO dose; inhibition, % at 10 µM; actives 42% (n = 920); AID 2776;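 active = compounds whose fluorescence signal differed from control wells by over 3 SD, either direction, in both duplicate plates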
TRPC4 spec – mouse TRPC4 modulation by TRPC6 hits, confirmation, selectivity assay for TRPC6 inhibitor project, cell-based, HEK293 TRPC4/mu-opioid, membrane potential dye; membrane potential fluorescence; actives 61% (n = 920); activity change, negative = inhibition, % at 10 µM; shares compounds with TRPC6 inhibitor;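 active = rise or fall in signal beyond 3 SD of buffer-only wells in both replicate plates, either sign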;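 also: integrated kinetic ratio of fluorescence range over baseline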
HEK293 MPD ctr 2-1 – nonspecific membrane potential effects, parental HEK293, confirmation, counter-screen for TRPC6 inhibitor project, cell-based, second counter screen; shares compounds with TRPC6 inhibitor; AID 2779, 2010; parental HEK293 membrane potential dye fluorescence; maximal acetylcholine challenge after compound addition; signal change vs control, % at 10 µM; actives 31% (n = 920);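 active = membrane potential signal moving either way by over 3 SD of the maximum-effect control, in both duplicate plates, meaning non-specific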
HEK293 MPD ctr-1 – membrane potential modulation in parental HEK293, confirmation, counter-screen for TRPC6 inhibitor project, cell-based | actives 60% (n = 920) | shares compounds with TRPC6 inhibitor | membrane potential signal change, % at 10 µM | parental HEK293 membrane potential dye fluorescence | AID 2780, 2010;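 active = membrane potential signal shifting up or down by more than 3 SD of buffer-only wells, on both duplicate plates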
HEK293 MPD ctr-2 – parental HEK293 membrane potential modulation, confirmation, counter-screen for TRPC6 modulator project, cell-based; shares compounds with TRPC6 inhibitor; membrane potential dye fluorescence; membrane potential signal change, % at 10 µM; actives 51% (n = 2,400); AID 488924, 2010;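 active = membrane potential signal moves up or down beyond 5 SD from buffer-only wells, on both duplicate plates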
HEK293 MPD ctr 2-2 – parental HEK293 nonspecific activity of TRPC6 modulators, second screen | shares compounds with TRPC6 inhibitor | membrane potential dye fluorescence; after compound, maximal acetylcholine stimulation | inhibition, % at 10 µM | actives 14% (n = 2,400) | AID 488926;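 active = membrane potential signal drops by more than 5 SD from the mean control signal, in both duplicate plates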
TRPC4 ctr mod – TRPC4 modulation by TRPC6 hit compounds, confirmation, selectivity assay for TRPC6 modulator project, cell-based, HEK293 TRPC4/mu-opioid, membrane potential dye, mouse; shares compounds with TRPC6 inhibitor; membrane potential fluorescence; percent change from control (negative = decrease, positive = increase), % at 10 µM; actives 69% (n = 2,400); AID 488927, 2010;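 active = membrane potential signal moved up or down beyond 5 SD of buffer control wells, in both duplicate plates, actives on both sides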
TRPC4/MOR inh 2 – mouse TRPC4 off-target activity of TRPC6 modulators, second screen | inhibition, % at 10 µM | actives 55% (n = 2,400) | shares compounds with TRPC6 inhibitor | HEK293 TRPC4/mu-opioid, membrane potential dye fluorescence; stimulated with maximal-effect DAMGO;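 active = drop in membrane potential signal beyond 5 SD of the control wells in both duplicate plates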;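 also: TRPC4 counter screen for TRPC6 hits run under conditions tuned for TRPC6 not TRPC4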
TRPC6 inh conf – mouse TRPC6 channel inhibitors, confirmation, HEK293 cells, membrane potential dye, duplicate; shares compounds with TRPC6 inhibitor; ACh-evoked depolarization; inhibition, % at 10 µM; actives 43% (n = 3,300); AID 488960, 2010;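 active = fluorescence ratio falls more than 5 SD below the full-stimulation control mean, in both duplicate runs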;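 also: integrated fluorescence ratio of peak minus minimum over baseline after agonist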
TRPC6 act confirm – mouse TRPC6 channel activators, confirmation, HEK293 cells, membrane potential dye, duplicate; shares compounds with TRPC6 inhibitor; HEK293-TRPC6 membrane potential dye fluorescence, FDSS; activation, % at 10 µM; actives 11% (n = 2,800); AID 488961, 2010;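 active = ratio signal rise beyond 5 SD above unstimulated control wells' mean, seen in both duplicate runs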
Of the large screens only hits and unclear results are named; the others gave an inactive call (follow-up assays come after a bar, where shown).

Oc1ccc(CCNc2c3ccccc3nc3ccccc23)cc1O	TRPC6 inhibitor -4.99 | HEK293 MPD ctr-2 -91.5% | HEK293 MPD ctr 2-2 inactive | TRPC4 ctr mod -13.5% | TRPC4/MOR inh 2 inactive | TRPC6 inh conf inactive | TRPC6 act confirm inactive
O=C(COc1ccc(Br)cc1Br)NNC(=O)c1cccs1	none
NC(=O)N/N=C/c1coc2ccc3ccccc3c2c1=O	TRPC6 inhibitor -5 | HEK293 MPD ctr-2 -62% | HEK293 MPD ctr 2-2 inactive | TRPC4 ctr mod -16% | TRPC4/MOR inh 2 inactive | TRPC6 inh conf inactive | TRPC6 act confirm inactive
Cc1ccc(N/C(N)=N/c2nc(C)cc(C)n2)cc1	none
Cc1ccc(NC(=O)COc2ccccc2CNC(C)(C)CC(C)(C)C)cc1	TRPC6 act 14.4 | HEK293 MPD ctr-2 295.5% | HEK293 MPD ctr 2-2 inactive | TRPC4 ctr mod 71.0% | TRPC4/MOR inh 2 inactive | TRPC6 inh conf inactive | TRPC6 act confirm 176.5%
Cc1cc(C)c(NC(=O)CN2CCN(c3ccccn3)CC2)c(C)c1	none
S=c1[nH]nc(Cc2ccccc2)n1Cc1ccco1	TRPC6 inhibitor -8.33 | TRPC4 spec 2 inactive | TRPC4 spec inactive | HEK293 MPD ctr 2-1 13.5% | HEK293 MPD ctr-1 inactive | TRPC6 inh conf 64.8% | TRPC6 act confirm inactive
CCOc1c(Cl)cc(CNCC(C)C)cc1OC	none
Cc1ccc(S(=O)(=O)NCC(=O)NC2CC2)cc1	none
O=C(CCNC(=O)C1CCN(S(=O)(=O)c2ccc(F)cc2)CC1)NCc1ccncc1	none
O=C(CSc1ccccc1)N1CCCC(N2CCN(c3cccc(Cl)c3)CC2)C1 (stereo not given)	none
CCN(CC)c1ccc(Nc2nc(N3CCOCC3)c3ccccc3n2)cc1	TRPC6 inhibitor -5.2 | HEK293 MPD ctr-2 -143% | HEK293 MPD ctr 2-2 inactive | TRPC4 ctr mod -32% | TRPC4/MOR inh 2 56% | TRPC6 inh conf inactive | TRPC6 act confirm inactive
Cc1nnc(C)c2c(C)n(-c3ccccc3)c(C)c12	TRPC6 inhibitor -5 | HEK293 MPD ctr-2 -127% | HEK293 MPD ctr 2-2 inactive | TRPC4 ctr mod -22% | TRPC4/MOR inh 2 50% | TRPC6 inh conf 45% | TRPC6 act confirm inactive
Cc1ccc(-n2ncc(C(=O)N3CCN(C(=O)c4ccco4)CC3)c2C2CCN(C(=O)OC(C)(C)C)CC2)cc1C	TRPC6 inhibitor -5.62 | HEK293 MPD ctr-2 inactive | HEK293 MPD ctr 2-2 inactive | TRPC4 ctr mod inactive | TRPC4/MOR inh 2 inactive | TRPC6 inh conf inactive
Cc1cc(=O)oc2cc(OCC(=O)N3CCN(C(=O)c4ccco4)CC3)ccc12	TRPC6 inhibitor -5.5 | HEK293 MPD ctr-2 inactive | HEK293 MPD ctr 2-2 inactive | TRPC4 ctr mod inactive | TRPC4/MOR inh 2 inactive | TRPC6 inh conf inactive | TRPC6 act confirm inactive
CC(C)CN=c1cc(-c2ccccc2)oc2ccc(Cl)cc12	TRPC6 inhibitor -7.4 | TRPC4 spec 2 76% | TRPC4 spec -14% | HEK293 MPD ctr 2-1 inactive | HEK293 MPD ctr-1 -268% | TRPC6 inh conf inactive | TRPC6 act confirm inactive
O=C(NC1CCCCC1)C(c1ccccn1)N(C(=O)Cc1cccs1)c1ccc(Cl)cc1 (stereo not given)	TRPC6 inhibitor -6.9 | TRPC4 spec 2 inactive | TRPC4 spec 22% | HEK293 MPD ctr 2-1 inactive | HEK293 MPD ctr-1 11% | TRPC6 inh conf inactive
Cc1ccc2sc(NNC(=O)C3=COCCO3)nc2c1C	none
CCn1cc(-c2ccccc2)c(C(=O)O)c1-c1ccc(OC)cc1	none
O=C(NC(=S)NCC1CCCO1)C(c1ccccc1)c1ccccc1 (stereo not given)	none
COc1ccc(CCNC(=O)c2ccccc2NS(=O)(=O)c2c(F)cccc2F)cc1	none
CC(=O)N(Cc1c(C)nn(-c2ccccc2)c1Cl)c1ccc(Cl)cc1	none
N#CCc1nc2ccc(S(=O)(=O)N3CCOCC3)cc2s1	none
CCC(=O)N1c2ccccc2NC2=C(C(=O)CC(C)(C)C2)C1c1ccc(O)c(OC)c1 (stereo not given)	none
Oc1ccccc1-c1nc(NCCN2CCOCC2)c2ccccc2n1	TRPC6 inhibitor -8.34 | TRPC4 spec 2 57.5% | TRPC4 spec -19.4% | HEK293 MPD ctr 2-1 inactive | HEK293 MPD ctr-1 -327.5% | TRPC6 inh conf 67.7% | TRPC6 act confirm inactive
